# Tb MetRS inh = T. brucei MetRS inhibitors, primary screen, biochemical, luminescence; inhibition, % at 11.9 µM; purified T. brucei MetRS, ATP depletion, Kinase-Glo luminescence; actives 0.4% (n = 360,000); methionyl-tRNA synthetase (Trypanosoma brucei brucei);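 active = inhibition above a per-plate cutoff of the control wells' mean inhibition plus 3 SD, cut at about 5.5% in these data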;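 also: 0% = DMSO wells median and 100% = median of wells with control inhibitor compound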
#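 Material: parasite MetRS enzyme / Replication: singlicate, one well per compound / Signal: luminescence of leftover ATP / Schedule: 2 h aminoacylation at 25 °C after 15 min preincubation / Medium: HEPES-MgCl2-KCl buffer plus DTT, spermine, BSA, pyrophosphatase / Doses: 11.9 µM single point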
# XBP1 UPR activ = activators of adaptive XBP1 UPR arm, primary screen, cell-based, CHO-XBP1 luciferase reporter, luminescence, uHTS; IRE1-XBP1 UPR activation; percent of tunicamycin response, DMSO as zero; activation, % at 20 µM; actives 0.33% (n = 330,000);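 active = versus positive control, 20 µM dose yields 30% or more activation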;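 also: 100% = tunicamycin at 10 µg/mL and 0% = DMSO only wells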
#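 assay system = CHO-XBP1 luciferase reporter cells | amount = 1000 cells/well | buffer or medium = F12 plus 10% FBS | compound dosing = single point, 20 µM final compound, 1% DMSO | incubation = 16-18 h cell attachment at 37 °C, then 6 h compound exposure | detection = Steady-Glo luminescence read | controls = tunicamycin 10 µg/mL and vehicle-only wells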
# CHOP inhibitor = inhibitors of CHOP promoter induction, primary screen, cell-based, unfolded protein response, luciferase reporter; CHO-K1 CHOP-promoter luciferase, tunicamycin-induced, 15-18 h; actives 3.8% (n = 220,000); AID 2732, 2010; inhibition, % at 10 µM;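 active = compounds that reduced the stress-induced luciferase reporter signal by more than about 70% of percent inhibition, limit read from the data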;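 also: 0% = tunicamycin plus vehicle and 100% = wells without tunicamycin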
# CHOP UPR activ = activators of apoptotic CHOP UPR arm, primary screen, cell-based, CHO-CHOP luciferase reporter, luminescence, uHTS; activation, % at 10 µM; AID 449763, 2010; actives 0.34% (n = 330,000); UPR activation; percent of tunicamycin response over DMSO baseline;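 active = at 10 µM dose, activation of 40% or more, normalized to positive control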;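 also: 100% = tunicamycin at 10 µg/mL and 0% = DMSO alone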
#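 System: CHO-CHOP luciferase reporter cell line; amount: 500 cells/well; buffer or medium: F12 medium containing 10% fetal bovine serum; incubation: 6 h compound exposure at 37 °C after overnight seeding; measured by: luciferase luminescence after 10 min with Steady-Glo reagent; evaluation: % reporter activation, DMSO baseline versus tunicamycin full activation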
# V-ATPase pH = regulators of yeast V-ATPase proton pumping, primary screen, pHLuorin cytosolic pH fluorescence. S. cerevisiae. response, % at 10 µM. actives 0.37% (n = 350,000). AID 504577, 2011; in the data active = response mostly above about 7.3%, no sharp cut-off; inactive = mostly below about 5.4%; also: actives read high
# * = called active by the depositor; nt = not tested or not shown. The sample as a whole holds a higher share of hits than the screen did.
SMILES,Tb MetRS inh,XBP1 UPR activ,CHOP inhibitor,CHOP UPR activ,V-ATPase pH
CCN1C(=O)C(=O)N(CC(=O)N2CCC(C)Sc3ccccc32)C1=O (stereo not drawn),0.3,3.3,nt,-2.6,2.0
COc1ccc(-c2noc(Cc3ccc(Cl)cc3)n2)cc1OC,-0.8,2.6,85.8*,0.5,-0.8
CCOc1ccc(-c2nnn(CC(=O)NCc3ccc(F)cc3)n2)cc1OCC,-0.9,-3.7,81.0*,-0.5,-1.4
CC(C)Sc1nc2c(cnn2-c2ccccc2)c(=O)[nH]1,-0.7,5.4,71.7*,-1.1,7.0
CC(=O)c1cc(-c2ccccc2)n(CC(=O)Nc2cc(C)cc(C)c2)c1C,-0.5,-2.0,94.3*,0.1,-0.3
CCN(CCNCC(O)COCc1ccc(Cl)cc1)c1cccc(C)c1 (stereo not drawn),-1.1,1.0,83.4*,1.4,1.7
Cc1cccc(S(=O)(=O)N(C)C[C@@H]2OCc3cn(nn3)CCCC(=O)N([C@@H](C)CO)C[C@H]2C)c1,-1.0,nt,nt,nt,-2.8
C[C@H]1CN=C(N(C)C)N1CCC1CCCCC1,-0.1,-5.6,nt,-1.1,3.3
CCOc1ccc(-n2c(C)c(C(=O)OC)c3cc(O)ccc32)cc1,0.2,0.2,81.0*,1.1,1.3
C[C@H](CO)N1C[C@H](C)[C@@H](CN(C)C(=O)c2ccc(F)cc2)Oc2cc(Br)ccc2S1(=O)=O,-0.7,nt,nt,nt,3.1
C=CC[C@@H](Cc1ccc(F)cc1)C(=O)OC[C@@H]1CCCN1C(=O)[C@@H](CC=C)CC(=O)NCCO,-0.3,-0.6,nt,-0.7,1.2
O=C(CSc1nc(-c2ccco2)cc(C(F)(F)F)n1)Nc1ccccc1C(F)(F)F,0.1,-2.5,77.2*,1.1,-2.0
Cc1ccc(NC(=O)COc2ccccc2CNC(C)(C)CC(C)(C)C)cc1,-0.8,-0.2,74.1*,0.8,-1.5
Cn1c(SCC(=O)c2ccc3c(c2)Cc2ccccc2-3)nnc1-c1cccc(N)c1,-0.6,0.6,93.5*,-1.7,-0.1
Cc1cccc(CCN=c2c([N+](=O)[O-])nn(-c3ccccc3)n2O)c1,-0.7,-3.7,22.0,0.8,1.0
CC(C)(C)C(=O)Nc1cc(S(=O)(=O)Nc2ccc(Cl)cc2)ccc1Cl,-0.9,-1.5,74.9*,7.8,-0.5
CN(C)c1ccc(-n2cccc2/C=C/[N+](=O)[O-])cc1,-0.5,1.1,92.0*,17.3,-2.0
Cc1noc(C)c1COC(=O)Cc1ccc(Cl)cc1,-0.3,-1.3,16.2,-0.1,-0.5
CCOC(=O)Cc1csc(NS(=O)(=O)c2ccc([N+](=O)[O-])cc2)n1,0.4,-0.7,nt,2.2,1.3
Fc1ccc(-c2nc3c4ccccc4ccn3c2Cc2ccsc2)cc1,0.1,nt,nt,nt,nt
COc1ccc(N2C(=O)CSC23C(=O)N2c4c(cccc43)C(C)=CC2(C)C)cc1 (stereo not drawn),-0.8,3.2,74.6*,-1.2,-3.1
Cc1ccc(-c2c(C)n([O-])c3c([n+]2=O)CCCCC3)cc1,-0.5,0.9,-13.7,-2.3,-1.2
CCCCCn1c(SCC(=O)OCC)nc2cc(C(=O)NCc3ccco3)ccc2c1=O,-0.4,0.5,73.4*,0.0,5.7
O=C(CSc1nc(-c2ccccc2)cc(C(F)(F)F)n1)NCc1cccs1,nt,1.8,82.3*,-1.1,-1.2
O=C(N/N=C/c1cc([N+](=O)[O-])ccc1O)c1c[nH]c2ccccc12,0.6,-0.8,80.7*,-1.2,4.7
SMILES,Tb MetRS inh,XBP1 UPR activ,CHOP inhibitor,CHOP UPR activ,V-ATPase pH
N#C/C(=C\c1cc(Cl)ccc1O)C(=O)NC1CCCCC1,-0.5,4.6,64.1,6.3,-2.3
COc1ccc(/C=C2\SC(=S)N(Cc3cccnc3)C2=O)cc1C,-0.4,1.1,88.2*,3.0,-4.4
CC(C)n1c(CNC(=O)c2ccccc2F)nnc1SCC(=O)c1ccc(F)cc1,-0.4,nt,nt,nt,-0.8
CCc1ccc(NCCC(=O)c2ccc(Br)cc2)cc1,-1.5,-1.1,-14.1,1.9,14.8*
COc1ccc(C(=O)NCc2ccncc2)cc1S(=O)(=O)NCc1ccc(Cl)cc1,-0.1,-1.1,nt,0.1,-2.4
CCC(C)(C)n1nnnc1C(c1ccc(O)c(OC)c1)N1CCc2ccccc2C1 (stereo not drawn),-0.6,-4.7,-65.4,42.4*,6.9
CC(C)c1ccc(C2CC(=O)c3cnc(NC(=O)c4ccco4)nc3C2)cc1 (stereo not drawn),-0.4,1.5,nt,1.6,2.0
NCC1OC(O[C@@H]2[C@H](O)C(OC3C(O)C(N)CC(N)C3OC3OC(CO)C(O)C(O)C3N)O[C@@H]2CO)C(N)C(O)C1O (stereo partly drawn),nt,nt,-3.5,nt,nt
Cc1ccc(/C=N/Nc2cccc(C(=O)O)c2)s1,-0.3,-10.1,79.7*,-7.4,4.8
Cc1ccccc1C(=O)Nc1nnc(-c2ccncc2)o1,-0.1,0.1,6.8,1.7,-2.3
O=c1cc(CN2CCN(Cc3ccccc3)CC2)c2ccc(O)c(O)c2o1,0.2,63.2*,nt,3.8,-2.9
CCCN1CCN(CCCNC(=O)Cn2nc(C)n3c(cc4cc(OC)ccc43)c2=O)CC1,-0.3,-7.2,nt,1.1,-0.3
Cc1cc(C(=O)N2CCC2(C)C(=O)O)nn1C(C)(C)C (stereo not drawn),-0.2,nt,nt,nt,nt
CCN(CC)c1nc(C#N)nc(N(CC)CC)n1,-0.2,0.2,78.8*,-1.5,-0.4
CCN1C(=O)[C@H]2[C@@H](c3ccc(C)cc3)N[C@]3(CCCN(Cc4ccc(Cl)cc4)C3=O)[C@H]2C1=O,-0.9,nt,nt,nt,-1.7
CCC(C(=O)OCC(=O)NC(=O)c1ccccc1)c1ccccc1 (stereo not drawn),-0.6,-4.2,nt,-0.8,0.8
N#CC(Nc1ccccc1)c1ccccc1OCc1ccccc1 (stereo not drawn),-0.3,0.2,88.7*,0.8,1.6
CC(=O)N1CCN(c2nc(CC(C)C)c3c(c2C#N)CCC3)CC1,-0.9,0.9,20.1,-1.4,0.3
O=C(c1ccc(COc2ccccc2Br)o1)N1N=C(C(F)F)CC1(O)C(F)F (stereo not drawn),0.3,-1.8,89.0*,0.9,2.8
O=C1C=C(OCCF)CC(c2cccc([N+](=O)[O-])c2)O1 (stereo not drawn),0.0,nt,nt,nt,nt
CCc1nnc(NC(=O)c2ccc(S(=O)(=O)N3CCc4ccccc4C3)cc2)s1,0.3,1.1,82.3*,1.2,1.7
Oc1[nH]c2ccc(Br)cc2c1N=NC(=S)NCC1CCCO1 (stereo not drawn),-0.3,4.5,94.5*,-2.0,-1.1
CC(C)CC(=O)NC(=S)NCCc1ccccc1,-0.6,-0.7,56.8,3.6,-0.9
COCCN1C(=O)COc2ccccc2C1C(=O)Nc1c(C)cccc1C (stereo not drawn),-0.2,nt,nt,nt,nt
CC(=O)c1ccc(NC(=O)Nc2ccc(Cl)cc2)cc1,1.6,4.4,77.7*,4.3,6.5

# Bioassay records: PubChem BioAssay, several laboratories
